# Compound activity (PubChem BioAssay)
# The list is not random: actives were taken first. Their share in the collection is about 2.9%.
# MEKK3 PB1 HTS – modulators of MEKK3-MEK5 PB1 binding, primary screen, biochemical, wildtype MEKK3, multiplex bead flow cytometry, Alexa488-MEK5; binding response (% of control), % at 10 µM; 290,000 compounds, 1.4% hits; bead-based flow cytometry, Alexa488-MEK5 binding to MEKK3; actives lie on both sides; 0 = blocked by unlabeled MEK5, 100 = vehicle; Mitogen-activated protein kinase kinase kinase 3 (Homo sapiens), Q99759;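 active means binding response more than 3 SD above or below the average of its plate-row segment, actives on both sides; inconclusive means wells at one plate position flagged as instrument error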;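 further: Alexa488 bead fluorescence after subtracting the streptavidin-only scavenger bead signal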
# UBC13 polyUb – UBC13 polyubiquitin chain formation inhibitors, primary screen, biochemical, TR-FRET, uHTS | inhibition, % at 20 µM | AID 485273, 2010 | 330,000 compounds, 0.47% hits | Ubiquitin-conjugating enzyme E2 N (Homo sapiens), P61088; in the data active means inhibition above about 45%, passing the limit was not always enough; inconclusive means no clear call, values can overlap the other calls
# Target sequence (P61088 whole entry, looked up): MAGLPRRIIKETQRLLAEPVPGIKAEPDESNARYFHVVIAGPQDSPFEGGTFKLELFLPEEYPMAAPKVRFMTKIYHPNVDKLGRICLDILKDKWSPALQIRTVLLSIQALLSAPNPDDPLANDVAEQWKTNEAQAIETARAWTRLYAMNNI
# MEKK2mut PB1 HTS – MEK5 binding signal on mutant MEKK2 PB1, primary screen, biochemical, multiplex bead flow cytometry, Alexa488-MEK5; Alexa488-MEK5 binding to MEKK2 mutant; percent response, % at 10 µM; 290,000 compounds, 0.35% hits; AID 1530, 2009; in the data active means percent response above about 24%, passing the limit was not always enough
# MEKK2 WT-MEK5 – modulators of MEK5 binding to wildtype MEKK2, primary screen, biochemical, multiplex bead flow cytometry, Alexa488-MEK5; Alexa488-MEK5 binding to MEKK2 WT; actives lie on both sides; binding response (% of control), % at 10 µM; 290,000 compounds, 1.1% hits; AID 1531, 2009; in the data active means binding response below about 67% or above about 130%; inconclusive means no clear call, values can overlap the other calls; inactive means in between
# Apaf1 inhib – inhibitors of human Apaf-1 apoptosome, primary screen, biochemical, DEVD-Rh110 fluorescence, uHTS. Apoptotic protease-activating factor 1 (Homo sapiens), O14727. reconstituted apoptosome caspase-3 activity. inhibition, % at 20 µM. 330,000 compounds, 0.71% hits; active means inhibition of at least 40% at 20 µM;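 further: plate controls were DMSO wells for no effect and DEVD-CHO caspase inhibitor wells for full effect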
#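 System – cell-free apoptosome with Apaf-1, procaspase-3 and caspase-9 · Buffer or medium – pH 7.5 Hepes buffer with CHAPS, BSA, DTT · Also added – cytochrome c with DEVD-Rh110 · Times – 30 min compound preincubation, 50 min activation, room temperature · Technique – Rh110 fluorescence intensity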
# MEKK2wt confirm – modulators of MEK5 binding to wildtype MEKK2, confirmation, biochemical, single concentration, multiplex bead flow cytometry. AID 1892, 2009. 5,900 compounds, 2.4% hits. shares compounds with MEKK3 PB1 HTS. Alexa488-MEK5 binding to MEKK2 WT; actives lie on both sides. binding response (% of control), % at 10 µM; in the data active means binding response below about 16% or above about 210%; inactive means in between
# MEKK2mut confirm – mutant MEKK2 PB1-MEK5 binding signal retest – biochemical, single concentration, multiplex bead flow cytometry, confirmation. shares compounds with MEKK3 PB1 HTS. Alexa488-MEK5 binding to MEKK2 mutant. percent response, % at 10 µM. 5,900 compounds, 2% hits. AID 1893, 2009; in the data active means percent response mostly above about 71%, no sharp cut-off; inactive means mostly below about 38%;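 further: higher means compound restores mutant binding toward wildtype level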
# MEKK3 confirm – MEKK3 wild-type PB1 binding to MEK5, inhibitors, confirmation, biochemical, bead multiplex flow cytometry, single concentration, wildtype | shares compounds with MEKK3 PB1 HTS | Alexa488-MEK5 binding to MEKK3; hits give low values | binding response (% of control), % at 10 µM | 5,900 compounds, 1.8% hits;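 active means binding response below 72% of control, or above a set upper limit, though filed actives all read lower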;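 further: 100% = DMSO only wells and 0% = binding blocked by excess unlabeled MEK5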
# An asterisk follows results filed as active; ? = inconclusive; . = not tested or not shown; [ ] = another dose, or the depositor's remark.
SMILES,MEKK3 PB1 HTS,UBC13 polyUb,MEKK2mut PB1 HTS,MEKK2 WT-MEK5,Apaf1 inhib,MEKK2wt confirm,MEKK2mut confirm,MEKK3 confirm
Cc1ccc2c(CC(=O)NC3CCCc4ccccc43)coc2c1 (stereo not given),147*,6,0,109,8,107,8,102
O=C(NCc1cccnc1)C1CCN(S(=O)(=O)c2cc([N+](=O)[O-])ccc2Cl)CC1,.,1,.,.,2,.,.,.
O=S(=O)(c1ccccc1)n1ccc(-c2cnc(-c3ccccc3)s2)n1,129*,4,4,122,15,99,-3,100
CC(C)CC(=O)/C(=C/c1ccc(N(C)C)cc1)n1cncn1,69*[inhibitor],-10,-9,37*[inhibitor],4,104,0,102
c1ccc(C(NCCNC(c2ccccc2)c2ccccc2)c2ccccc2)cc1,111,22,27*,142*,18,151,26,108
COc1cc(/C=C2\SC(=S)N(N3CCOCC3)C2=O)cc(OC)c1OC,141*,-1,-1,91,-7,100,-1,104
OCC1OC(Oc2cccc3ccccc23)C(O)C(O)C1O (stereo not given),105,-3,4,105,-3,.,.,.
COc1ccc(-c2coc3cc(O)cc(O)c3c2=O)cc1OC,132*,8,30,116,-23,105,-4,104
CN(CCC#N)C(=O)COC(=O)c1ccc2c(=O)n3c(nc2c1)CCC3,128*,6,0,111,-3,98,-1,99
CCOC(=O)N1CCC(N(CCN(C)C)C(=S)Nc2cccc(C)c2)CC1,138*,-7,0,108,10,105,0,103
N=C(N)SCc1nc2ccccc2c(=O)n1-c1ccccc1Cl,135*,6,10,128,5,100,2,102
C=CCSC1=C(C#N)C(c2ccc(OCC)cc2)CC(=O)N1 (stereo not given),113,-7,10,114,1,.,.,.
COC(=O)C1CCN(CCCOc2ccc(CN3CCN(c4ccc([N+](=O)[O-])cc4)CC3)cc2)CC1,106,1,30,141*,7,110,4,98
C[N+](C)(CCOc1ccccc1)Cc1ccccc1 (tested in a mixture with another compound),99,-24,-2,99,7,.,.,.
Cc1ccc(Nc2nc(NCC3CCCO3)nc(N)c2[N+](=O)[O-])cc1C (stereo not given),74*[inhibitor],-8,-1,95,-7,106,5,102
COc1cccc(-n2sc3c(c2=S)-c2cc(OC)ccc2NC3(C)C)c1,107,6,5,111,-9,.,.,.
COc1cc(COCC(O)CN2CCN(CCN3C(=O)c4cccc5cccc(c45)C3=O)CC2)cc(OC)c1OC (stereo not given),91,26,-3,95,-6,.,.,.
O=C(Cn1cc(C(F)(F)F)ccc1=O)N/N=C/c1cccc(Cl)c1,95,-12,-1,94,20,.,.,.
N#CCCN1CCN(C(=O)c2c(N)no[n+]2[O-])CC1,128*,3,0,112,2,99,-5,102
CC1=Nc2nc(N3CCCCC3)c(C#N)c3c4c(nc(c23)N1)N(c1ccc(C(C)C)cc1)C(=O)C4,107,-38,-1,105,27,.,.,.
CN(Cc1ccccc1)CC(O)COc1ccc(CNCc2nccn2C)cc1 (stereo not given),99,0,8,114,2,.,.,.
COc1cc(OC)c(OC)cc1CCC(C)NCCC(c1ccccc1)c1ccccc1 (stereo not given),111,14,18,166*,16,120,6,99
Cc1ccc(NC(=O)CCC(=O)N/N=C/C=C/c2ccccc2)cc1,107,-14,-1,107,9,.,.,.
CC(C(=O)NCCS(=O)(=O)c1ccc(Cl)cc1)S(=O)(=O)c1ccccc1 (stereo not given),152*,9,8,139,-10,106,4,102
CCCn1c(=O)n(C)c(=O)c2c(SCC(=O)Nc3cc(C)on3)nc(C(C)(C)C)nc21,.,8,.,.,0,.,.,.
SMILES,MEKK3 PB1 HTS,UBC13 polyUb,MEKK2mut PB1 HTS,MEKK2 WT-MEK5,Apaf1 inhib,MEKK2wt confirm,MEKK2mut confirm,MEKK3 confirm
O=C(C[n+]1ccccc1)N/N=C/c1cccc(Cl)c1Cl,88,-6,-2,66*[inhibitor],-6,109,4,104
Cn1c(SCC(=O)NCCc2ccccc2)nnc1C1CCCCC1,101,3,5,106,1,.,.,.
CC(Sc1nnnn1C1CCCC1)C(=O)Nc1cccc(S(=O)(=O)N2CCOCC2)c1 (stereo not given),.,-1,.,.,3,.,.,.
Cc1ccc(S(=O)(=O)N(C)CCCC(=O)n2nc(C)cc2C)cc1,0.0*[inhibitor],-9,-39,0.0*[inhibitor],13,103,-2,103
CC(C)OP(=O)(c1ccccc1)c1ccccc1,153*,10,0,109,1,115,8,105
CCCN(CCC)CCCNC(=O)Cn1cnc2sc(C)c(S(=O)(=O)N3CCOCC3)c2c1=O,103,-1,7,101,4,.,.,.
CC1Cc2nc(SCC(N)=O)n(C)c(=O)c2S1 (stereo not given),107,-2,8,106,-2,.,.,.
COc1c(/C=N/NC(=O)c2ccccc2O)c(CCN(C)C(C)=O)cc2c1OCO2,134*,7,-1,100,-12,105,7,98
O=C(CN1CCOCC1)Nc1ncc(Cc2cccc(Cl)c2)s1,152*,-11,0,109,-1,105,3,106
C=CCOC(=O)/C(=C\C=C\c1ccccc1)NC(=O)c1ccccc1,89,-6,0,90,23,.,.,.
Cc1cc(C)n2nc(C(=O)OCC(=O)c3ccccc3Cl)nc2n1,.,6,.,.,-14,.,.,.
CCn1c(=O)cc(SCC(=O)N(C)Cc2ccccc2)c2ccccc21,110,7,3,109,20,.,.,.
CCc1ccccc1OCC(=O)NNCC(=O)Nc1cccc(C#N)c1,.,2,.,.,-1,.,.,.
COc1cc2c(cc1NC(=O)Nc1cccc(C)c1)oc1ccccc12,106,8,30*,150*,-11,6.0*[inhibitor],41,101
COc1cc(/C=N/N2CCN(C3c4ccccc4-c4ccccc43)CC2)cc(OC)c1OC,130*,-12,-1,106,15,109,3,105
